For assay [1], the target named is T1, Amyloid-beta precursor protein (Homo sapiens, UniProt P05067). Kind of assay: Inhibition of human biotinylated amyloid beta (1 to 42) oligomerization assessed as decrease in oligomer abundance measured after 1 hr by ELISA. A general note: An ELISA detects its analyte on a solid surface through an enzyme-linked reagent.
The target in assay [2] is T1, Amyloid-beta precursor protein. The assay can be described thus: Inhibition of human amyloid beta (1 to 40) fibrillization at 20 uM measured every 15 mins for 100 hrs by Thioflavin-T fluorescence assay relative to control. A digest of the protocol: (§1)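 Aβ40 monomerized in HFIP (1 mg/mL), dried under argon, diluted to 20 μM final in 20 mM Tris, 8 μM ThT, 0.3 M NaCl, pH 7.4. Compounds added in DMSO, triplicate; DMSO-only control taken as 100% aggregation. ThT fluorescence (ex 450/em 482 nm) read every 15 min for ~100 h; percent inhibition versus control, averaged over three independent samples.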

Assay [3] has the same target. Kind of assay: Inhibition of human amyloid beta (1 to 40) fibrillization at 100 uM measured every 15 mins for 100 hrs by Thioflavin-T fluorescence assay relative to control. The essentials: as §1

T1 sequence (P05067 whole entry): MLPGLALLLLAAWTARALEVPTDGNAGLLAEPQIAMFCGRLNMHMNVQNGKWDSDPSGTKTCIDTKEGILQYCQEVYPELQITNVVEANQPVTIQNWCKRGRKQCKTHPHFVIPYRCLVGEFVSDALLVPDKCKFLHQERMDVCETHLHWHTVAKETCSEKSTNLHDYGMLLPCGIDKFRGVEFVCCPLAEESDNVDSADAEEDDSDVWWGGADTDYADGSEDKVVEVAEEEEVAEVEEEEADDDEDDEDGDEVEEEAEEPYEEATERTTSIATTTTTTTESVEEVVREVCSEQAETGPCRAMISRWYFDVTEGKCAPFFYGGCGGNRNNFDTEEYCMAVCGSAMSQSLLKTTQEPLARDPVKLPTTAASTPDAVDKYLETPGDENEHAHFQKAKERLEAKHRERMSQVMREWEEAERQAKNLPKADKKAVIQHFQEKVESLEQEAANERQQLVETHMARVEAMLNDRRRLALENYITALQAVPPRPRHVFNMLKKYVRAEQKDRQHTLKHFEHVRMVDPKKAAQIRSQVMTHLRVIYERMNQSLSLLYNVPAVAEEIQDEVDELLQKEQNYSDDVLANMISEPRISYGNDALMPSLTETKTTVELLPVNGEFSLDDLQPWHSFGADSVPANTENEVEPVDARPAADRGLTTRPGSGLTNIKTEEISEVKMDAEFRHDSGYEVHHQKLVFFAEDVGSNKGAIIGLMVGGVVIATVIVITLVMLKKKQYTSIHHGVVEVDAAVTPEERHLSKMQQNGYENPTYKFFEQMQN

`COc1cc(/C=C/C(=O)NCCC(=O)NCc2ccccc2)ccc1OCc1ccccc1`: in assay [1] (read-out: IC50), the IC50 (usually the midpoint of a concentration-inhibition curve) worked out at 81.6 µM.

Regarding `CCCN(CCC)C(=O)/C=C/c1ccc(OCCCOc2ccccc2)c(OC)c1`, the IC50 entry in assay [1] is on record as “Not Active”.

Regarding `COc1cc(/C=C/C(=O)N2CC(C(=O)NCCOc3ccccc3)C2)ccc1OCc1ccccc1`, the inhibition (in general, the share of the control response that was lost under treatment) in assay [2] came out at 5.5%; in assay [3], 20.6%. In addition, the IC50 in assay [1] (read-out: IC50) turned out to be 1.8 µM.

Turning to `COc1cc(/C=C/C(=O)N2CC(C(=O)NCc3ccco3)C2)ccc1OCc1ccccc1`, in assay [1] (read-out: IC50), the IC50 turned out to be 3.61 µM.

On to `CCN(CC)C(=O)C1CN(C(=O)/C=C/c2ccc(OCc3ccccc3)c(OC)c2)C1`, for which, in assay [1] (read-out: IC50), the IC50 turned out to be 12.8 µM.

For `COc1cc(/C=C/C(=O)NCc2ccco2)ccc1OCc1ccccc1`, the IC50 result in assay [1] is recorded as “Not Active”.

In the case of `COc1cc(-c2cncn2CCC(=O)NCCOc2ccccc2)ccc1OCc1ccccc1`, the inhibition in assay [2] was found to be 5.98%; in assay [3], 13.8%. Also, in assay [1] (read-out: IC50), the IC50 stood at 7.76 µM.

Regarding `COc1cc(/C=C/C(=O)N2CC(C(=O)NCc3ccccc3)C2)ccc1OCc1ccccc1`, the inhibition in assay [2] is 14.8%; in assay [3], 48.2%. In assay [1] (read-out: IC50), the IC50 amounted to 3.13 µM.

With `CCN(CC)C(=O)/C=C/c1ccc(OCc2cscn2)c(OC)c1`, in assay [1], the IC50 entry is recorded as “Not Active”.

`COc1cc(/C=C/C(=O)N(C)C)ccc1OCc1ccccc1` had an inhibition in assay [3] of 0%. Moreover, the IC50 in assay [1] (read-out: IC50) was 24.6 µM.

Consider `COc1cc(/C=C/CN2CCCCC2)ccc1OCc1ccccc1`, for which the inhibition in assay [2] was 0.29%; in assay [3], 22.3%. The IC50 in assay [1] (read-out: IC50) came to 10.6 µM.

In the case of `COc1cc(/C=C/C(=O)O)ccc1O` [FERULATE], the inhibition in assay [2] amounted to 9.75%; in assay [3], 36.8%. The IC50 in assay [1] (read-out: IC50) came out at 226 µM.

For `COc1cc(/C=C/C(=O)N2CC(F)(F)C2)ccc1OCc1ccccc1`, the IC50 in assay [1] (read-out: IC50) turned out to be 107 µM.

In the case of `COc1cc(/C=C/C(=O)N2CCOCC2)ccc1OCc1ccccc1`, the IC50 in assay [1] (read-out: IC50) came to 78.1 µM.

Take `COc1cc([C@H]2C[C@@H]2C(=O)N2CCCCC2)ccc1OCc1ccccc1`: the inhibition in assay [2] was found to be 0%; in assay [3], 13.3%. In addition, the IC50 in assay [1] (read-out: IC50) came out at 18.7 µM.

On to `COc1cc(/C=C/C(=O)NCCC(=O)N2CCCCC2)ccc1OCc1ccccc1`, for which the IC50 in assay [1] (read-out: IC50) was 8.17 µM.

With `COc1cc(/C=C/C(=O)Nc2nnn[nH]2)ccc1OCc1ccccc1`, the inhibition in assay [3] worked out at 0%. Besides, the IC50 in assay [1] (read-out: IC50) was determined as 98.5 µM.

For `CCCN(CCC)C(=O)/C=C/c1ccc(OCc2ccccc2)c(OC)c1`, the inhibition worked out at 9.35% in assay [2] and 17% in assay [3]. In assay [1] (read-out: IC50), the IC50 came to 12.4 µM.

Regarding `COc1cc(/C=C/C(=O)N2CC(C(=O)N3CCCCC3)C2)ccc1OCc1ccccc1`, in assay [1] (read-out: IC50), the IC50 was 10.6 µM.

In the case of `COc1cc(/C=C/C(=O)N2CCCCC2)ccc1OCc1ccccc1`, the inhibition stood at 7.28% in assay [2] and 13.4% in assay [3]. Further, in assay [1] (read-out: IC50), the IC50 is 27.9 µM.

For the compound `CCCN(CCC)C(=O)/C=C/c1ccc(OC)c(OC)c1`, the IC50 in assay [1] (read-out: IC50) stood at 45.3 µM.

`COc1cc(/C=C/c2nnn[nH]2)ccc1OCc1ccccc1` yielded an inhibition in assay [3] of 9.56%. Further, the IC50 result in assay [1] is “Not Active”.

In the case of `COc1cc(/C=C/C(=O)N2CCC[C@H]2C(=O)NCCOc2ccccc2)ccc1OCc1ccccc1`, the IC50 in assay [1] (read-out: IC50) amounted to 8.59 µM.

With `COc1cc([C@H]2C[C@@H]2C(=O)N(C)C)ccc1OCc1ccccc1`, the inhibition in assay [3] stood at 8.81%. In addition, the IC50 in assay [1] (read-out: IC50) stood at 45.8 µM.

Take `COc1cc(/C=C/C(=O)N2CC(C(=O)NCc3ccc(F)cc3)C2)ccc1OCc1ccccc1`: in assay [1] (read-out: IC50), the IC50 stood at 3.65 µM.

As for `CCCN(CCC)C(=O)/C=C/c1ccc(OCc2cc(OC)cc(OC)c2)c(OC)c1`, the IC50 result in assay [1] is recorded as “Not Active”.

`COc1cc(-c2cncn2CCC(=O)NCCc2ccccc2)ccc1OCc1ccccc1` displayed an inhibition in assay [3] of 0%. For the same compound, in assay [1] (read-out: IC50), the IC50 was found to be 9.91 µM.

For the compound `CCCN(CCC)C(=O)/C=C/c1ccc(O)c(OC)c1`, in assay [1] (read-out: IC50), the IC50 is 98.8 µM.

As to `COc1ccc(CNC(=O)[C@@H]2CCCN2C(=O)/C=C/c2ccc(OCc3ccccc3)c(OC)c2)cc1`, the IC50 in assay [1] (read-out: IC50) is 19.2 µM.

On to `CCN(CC)C(=O)/C=C/c1ccc(OS(=O)(=O)c2ccc(C)cc2)c(OC)c1`, for which the inhibition in assay [2] amounted to 1.95%; in assay [3], 3.62%. In assay [1] (read-out: IC50), the IC50 amounted to 10.6 µM.

As for `CCN(CC)C(=O)/C=C/c1ccc(O)c(OC)c1`, the IC50 in assay [1] (read-out: IC50) was 205 µM.

Regarding `COc1cc(/C=C/C(=O)N2CCC[C@H]2C(=O)NCc2ccccc2)ccc1OCc1ccccc1`, the IC50 in assay [1] (read-out: IC50) came out at 18.7 µM.

With `COc1cc(/C=C/C(=O)N2CCN(c3ccccc3)CC2)ccc1OCc1ccccc1`, the IC50 result in assay [1] was “Not Active”.

As to `COc1cc(/C=C/C(=O)N2CC(C(=O)N3CCOCC3)C2)ccc1OCc1ccccc1`, the IC50 in assay [1] (read-out: IC50) worked out at 35.7 µM.

As for `CCCN(CCC)C(=O)/C=C/c1ccc(OCc2cc(F)cc(F)c2)c(OC)c1`, in assay [1], the IC50 entry is on record as “Not Active”.

For `COc1cc(/C=C/C(=O)NCCOc2ccccc2)ccc1OCc1ccccc1`, the IC50 entry in assay [1] is recorded as “Not Active”.

As for `CCN(CC)C(=O)/C=C/c1ccc(OCc2ccccc2)c(OC)c1`, the inhibition in assay [3] was determined as 0%. Also, in assay [1] (read-out: IC50), the IC50 was 39.3 µM.

In the case of `CCN(CC)C(=O)/C=C/c1ccc(OCc2cccnc2)c(OC)c1`, in assay [1], the IC50 result is on record as “Not Active”.

Turning to `COc1cc(/C=C/C(=O)NCCC(=O)NCCOc2ccccc2)ccc1OCc1ccccc1`, the IC50 in assay [1] (read-out: IC50) was determined as 17.9 µM.

As for `COc1cc(/C=C/C(O)C(F)(F)F)ccc1OCc1ccccc1` (stereo not given), the inhibition in assay [2] came out at 0%; in assay [3], 44.1%. Moreover, the concentration for half-maximal inhibition (IC50) result in assay [1] was “Not Active”.

Consider `CCN(CC)C(=O)CCc1ccc(OCc2ccccc2)c(OC)c1`, for which the inhibition in assay [3] is 6.49%. In addition, in assay [1] (read-out: IC50), the IC50 stood at 34.9 µM.

With `COc1cc(/C=C/C(=O)N2CCC[C@@H]2C(=O)NCc2ccccc2)ccc1OCc1ccccc1`, in assay [1] (read-out: IC50), the IC50 is 17.8 µM.

`COc1cc(-c2cncn2Cc2ccccc2)ccc1OCc1ccccc1`: the inhibition in assay [2] was determined as 2.21%; in assay [3], 27.5%. In assay [1], the IC50 entry is “Not Active”.

`COc1cc(/C=C/C(=O)N2CCC[C@H]2C(=O)N2CCCCC2)ccc1OCc1ccccc1`: the IC50 in assay [1] (read-out: IC50) was found to be 17.1 µM.

In the case of `COc1cc(/C=C/C(=O)N2CC(C(=O)N3CC(F)(F)C3)C2)ccc1OCc1ccccc1`, the IC50 in assay [1] (read-out: IC50) worked out at 21.8 µM.

As for `CCN(CC)C(=O)/C=C/c1ccc(O)c(O)c1`, the results for the inhibition in assay [2] and in assay [3] were 73.1% and 91.9%, respectively. Moreover, the IC50 in assay [1] (read-out: IC50) came out at 119 µM.

On to `CCN(CC)C(=S)/C=C/c1ccc(OCc2ccccc2)c(OC)c1`, for which the concentration for half-maximal inhibition (IC50) result in assay [1] is recorded as “Not Active”.

In the case of `COc1cc(/C=C/C(=O)N2CCCC2)ccc1OCc1ccccc1`, the IC50 in assay [1] (read-out: IC50) came out at 65.1 µM.

For the compound `COc1ccc(CNC(=O)C2CN(C(=O)/C=C/c3ccc(OCc4ccccc4)c(OC)c3)C2)cc1`, the IC50 in assay [1] (read-out: IC50) was determined as 4.78 µM.

For `COc1cc(/C=C/c2cnco2)ccc1OCc1ccccc1`, in assay [1], the IC50 entry was “Not Active”.

For the compound `COc1cc(/C=C/C(=O)NCc2ccccc2)ccc1OCc1ccccc1`, in assay [1], the IC50 entry is reported as “Not Active”.

`COc1cc(/C=C/C(=O)N2CCC[C@@H]2C(=O)NCCOc2ccccc2)ccc1OCc1ccccc1`: in assay [1] (read-out: IC50), the IC50 amounted to 16.8 µM.

For `COc1cc(/C=C/C(=O)N(C)OC)ccc1OCc1ccccc1`, the IC50 in assay [1] (read-out: IC50) was 79.9 µM.

For `COc1ccc(CNC(=O)CCNC(=O)/C=C/c2ccc(OCc3ccccc3)c(OC)c2)cc1`, the IC50 in assay [1] (read-out: IC50) turned out to be 54.2 µM.
